# Experimental data taken from publication PMC6221089 (Diabetes, Obesity & Metabolism, 2018).
# No end group written: not given here.
# Columns and labels:
# plasma glucose = assay type: in vivo, people with type 2 diabetes
# Outline: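 Clamp performed about 48 h after the 13th dose, with four 30-min target PG levels. AUC of glucose infusion rate computed at each level. Fasting PG measured on the morning of the day before the clamp. Recovery defined as PG ≥4.0 mmol/L, timed from termination of the insulin infusion at nadir; spontaneous recovery meant reaching this <40 min.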
# [1] = system: people with type 2 diabetes; assay type: in vivo
# Outline: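 Stepwise hypoglycaemic clamp about 48 h after the 13th weekly s.c. dose; participants fasted (water allowed), supine or semi-supine, with 30-min target PG plateaux. At each target level, symptoms were scored on the Edinburgh Hypoglycaemia Scale and recognition recorded as a yes/no answer to "Do you feel hypo?".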
# [2] = system: people with type 2 diabetes; assay: Vital signs during the hypoglycaemic clamp; assay type: in vivo
# Outline: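 Heart rate and systolic and diastolic BP recorded at each 30-min target PG level of the stepwise hypoglycaemic clamp. Each value is the mean of two readings, at 0 and 30 min. The clamp was run about 48 h after the 13th weekly s.c. dose, with participants fasted and supine or semi-supine.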
# [3] = system: people with type 2 diabetes; assay: Safety assessments; assay type: in vivo
# Outline: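 Treatment-emergent adverse events counted from baseline to the follow-up visit: those starting on or after the first treatment day and no later than follow-up. Dosing was once-weekly s.c. self-injection for 13 doses per crossover period (0.25, 0.5, then 1.0 mg escalation; placebo volume-matched). Follow-up was in the final week of the second 5-week sampling period.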
# [4] = system: counterregulatory responses to hypoglycaemia; conditions: cited from earlier work
# [5] = LEADER trial; cited from earlier work
# [6] = once-weekly s.c. treatment, 13 doses
compound,measurement,setting,value
CC[C@H](C)[C@H](NC(=O)[C@H](Cc1ccccc1)NC(=O)[C@H](CCC(=O)O)NC(=O)[C@H](CCCCNC(=O)COCCOCCNC(=O)COCCOCCNC(=O)CC[C@H](NC(=O)CCCCCCCCCCCCCCCCC(=O)O)C(=O)O)NC(=O)[C@H](C)NC(=O)[C@H](C)NC(=O)[C@H](CCC(N)=O)NC(=O)CNC(=O)[C@H](CCC(=O)O)NC(=O)[C@H](CC(C)C)NC(=O)[C@H](Cc1ccc(O)cc1)NC(=O)[C@H](CO)NC(=O)[C@H](CO)NC(=O)[C@@H](NC(=O)[C@H](CC(=O)O)NC(=O)[C@H](CO)NC(=O)[C@@H](NC(=O)[C@H](Cc1ccccc1)NC(=O)[C@@H](NC(=O)CNC(=O)[C@H](CCC(=O)O)NC(=O)C(C)(C)NC(=O)[C@@H](N)Cc1cnc[nH]1)[C@@H](C)O)[C@@H](C)O)C(C)C)C(=O)N[C@@H](C)C(=O)N[C@@H](Cc1c[nH]c2ccccc12)C(=O)N[C@@H](CC(C)C)C(=O)N[C@H](C(=O)N[C@@H](CCCNC(=N)N)C(=O)NCC(=O)N[C@@H](CCCNC(=N)N)C(=O)NCC(=O)O)C(C)C [semaglutide],Time to reach recovery (PG ≥4.0 mmol/L),plasma glucose; geometric mean,44 min
same,Proportion of participants who recovered spontaneously,plasma glucose; reaching PG ≥4.0 mmol/L < 40 minutes after termination of the insulin infusion at nadir,~ 50%
same,Estimated mean hypoglycaemic symptom score vs placebo,"[1]; Edinburgh Hypoglycaemia Scale, target PG level 5.5 mmol/L",No difference
same,Effect on cognitive function,"[1]; Trail Making-B, Digit Symbol Substitution, Four-Choice Reaction Time tests, all PG levels",no effect
same,"Hypoglycaemia recognition, answer to ""Do you feel hypo?""",[1]; target level 5.5 mmol/L,all participants answered “no”
same,"Response to hypoglycaemia for heart rate, systolic or diastolic BP vs placebo",[2],no systematic differences
same,Severity of adverse events,"[3]; all events, both treatments",mild or moderate
same,"Clinical laboratory assessments (including amylase, lipase and calcitonin), physical examination or ECG",[3]; baseline to follow-up,No safety findings
same,Development of anti-semaglutide antibodies,[3]; baseline to follow-up,no participant developed anti‐semaglutide antibodies
same,Deaths or pancreatitis cases,[3]; during the trial,No deaths or pancreatitis cases
same,"Diastolic BP, mean (SD) change from baseline to end-of-treatment",[3]; [6],−2 [10] mm Hg
same,"Heart rate, mean (SD) change from baseline to end-of-treatment",[3]; [6],6 [8] beats/min
same,"Systolic BP, mean (SD) change from baseline to end-of-treatment",[3]; [6],−8 [16] mm Hg
"Native GLP‐1: incretin hormone secreted by intestinal L cells in response to food intake (HAEGTFTSDVSSYLEGQAAKEFIAWLVKGR; ends and bridges not checked; UniProt P01275 98-127, looked up)",Effect on the response to hypoglycaemia,[4]; healthy volunteers,no effect
liraglutide: GLP‐1 receptor agonist with a similar structure to semaglutide but a different pharmacokinetic profile,Effect on the counterregulatory responses to hypoglycaemia,[4],no effect
same,Incidence of severe hypoglycaemia compared with placebo,[5],statistically significantly lower
